M1 PAM parental – nonselective activator or artifact in parental CHO-K1 calcium assay. ATP EC20, Fluo-8 calcium fluorescence; 0% at ATP EC20, 100% at ATP max. activation, % at 3 µM. actives 0.02% (n = 360,000). AID 602247;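 active = activation above the run cutoff, the mean activation of all test compounds plus 3 SD, cut at about 40% in these data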;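 note: peak over basal fluorescence ratio in a 140 s read after ATP addition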
OX1R antag-1 – OX1R (human) antagonism | OX1R-expressing cells, FRET antagonist read-out | inhibition, % at 6.6 µM | actives 1.8% (n = 330,000) | AID 485270; in the data active = inhibition mostly above about 38%, no sharp cut-off; inactive = mostly below about 40%;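 note: 0% = agonist challenge alone and 100% = reference antagonist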
Target sequence (O43613 whole entry, looked up): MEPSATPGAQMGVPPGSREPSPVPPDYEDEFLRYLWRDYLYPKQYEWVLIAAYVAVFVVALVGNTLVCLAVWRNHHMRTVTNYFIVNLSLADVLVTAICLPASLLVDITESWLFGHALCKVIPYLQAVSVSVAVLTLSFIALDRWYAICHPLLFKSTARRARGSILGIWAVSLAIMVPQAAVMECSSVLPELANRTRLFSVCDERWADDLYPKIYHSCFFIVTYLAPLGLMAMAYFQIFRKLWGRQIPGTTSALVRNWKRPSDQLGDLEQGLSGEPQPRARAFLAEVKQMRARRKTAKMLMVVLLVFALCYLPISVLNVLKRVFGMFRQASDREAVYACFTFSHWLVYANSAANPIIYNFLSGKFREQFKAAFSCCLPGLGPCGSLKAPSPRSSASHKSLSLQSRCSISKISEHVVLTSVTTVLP
CHO parental Ca – signal in parental CHO cells, OX1R antagonist counter-screen. inhibition, % at 5.6 µM. parental CHO-K1, ATP-induced calcium, Fluo-8 fluorescence. AID 463079. actives 0.63% (n = 330,000);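 active = inhibition above that plate's mean sample inhibition plus 3 SD, cut at about 26% in these data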;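 note: 0% = ATP-challenged DMSO wells and 100% = DMSO wells without ATP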
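Test system: parental CHO cells; detection: calcium-sensitive Fluo-8 fluorescence; evaluation: percent inhibition of calcium signal; also added: ATP as calcium-mobilizing challenge; repeats: one well per compound; control set: ATP-challenged DMSO wells low, unchallenged DMSO wells high; compound: single nominal dose of 5.6 µM per compound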
OX1R antag-2 – antagonists of human orexin 1 receptor. CHO/OX1R cells, Fluo-8 calcium fluorescence, orexin A. inhibition, % at 5 µM. actives 0.43% (n = 330,000). O43613;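 active = inhibition above its plate's threshold, mean inhibition of all tested compounds on the plate plus 3 SD, cut at about 37% in these data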;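 note: 0% = orexin A challenge wells and 100% = SB-334867-A antagonist wells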
M1 ag parental – nonselective activator or artifact in parental CHO-K1 cells. Fluo-8 calcium fluorescence; scaled to maximal ATP response, vehicle zero. activation, % at 3 µM. actives 0.48% (n = 360,000). AID 602248; in the data active = activation above about 15%;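 note: untransfected CHO-K1 host cells lacking M1 receptor as counterscreen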
CHO-K1 Ca antag – counter-screen for M1 antagonists: effect in parental CHO-K1 cells; ATP-induced calcium, Fluo-8 fluorescence; inhibition, % at 3 µM; actives 0.6% (n = 360,000);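 active = inhibition above a per-plate cutoff, the plate's mean sample inhibition plus 3 SD, cut at about 24% in these data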;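 note: 0% = DMSO plus EC80 ATP and 100% = DMSO alone without ATP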
Active calls of the source: *; . = not tested or not shown. The list is not random: actives were taken first. Their share in the collection is about 2.9%.

SMILES	M1 PAM parental	OX1R antag-1	CHO parental Ca	OX1R antag-2	M1 ag parental	CHO-K1 Ca antag
CCOC(=O)N1CCC(N2CCN(S(=O)(=O)c3ccc4ccccc4c3)CC2)CC1	-15	10	-2	-15	1	4
O=C(Nc1ncc([N+](=O)[O-])s1)c1cccs1	4	75*	2	7	9	12
O=C(c1ccc([N+](=O)[O-])o1)N1CCCCCC1	-12	28*	1	-14	0	-3
Cc1ccc(S(=O)(=O)N2CCOCC2)cc1NC(=O)COC(=O)CNC(=O)c1ccc(C(C)(C)C)cc1	23	18	-12	-15	4	-2
Cc1ccc2c(c1)c1nc3ccccc3nc1n2CCN1CCOCC1	8	36	-4	-12	1	-3
Cc1ccc(NC(=O)C2CCCN(S(=O)(=O)c3cccc4cccnc34)C2)cc1 (stereo unspecified)	-3	23	-30	-39	3	-11
CN(Cc1cn(C)nc1-c1ccc(Oc2ccccc2)cc1)CC1COCCO1 (stereo unspecified)	-1	18	-21	-9	2	-2
O=C(O)c1ccc(C(=O)c2ccc3c(c2)C(=O)N(CC2CCCO2)C3=O)cc1 (stereo unspecified)	17	56*	1	-2	1	-9
COc1ccc(NC(=O)CCN2CCN(S(=O)(=O)c3cc(Cl)ccc3Cl)CC2)cc1	58*	11	-40	1	10	-44
Cc1cc2nc3c(=O)n(CCc4ccccc4)c(=O)[nH]c3nc2cc1N	10	16	30	18	26*	2
CCC(CC)c1nn2c(N)c(/C=C3\C=Nc4ccccc43)c(=O)nc2s1	15	45	-15	-21	1	-7
O=C(NC(=S)Nc1ccc(C(=O)N2CCOCC2)cc1)c1ccc([N+](=O)[O-])cc1	7	15	-2	-7	1	-2
Cn1nnnc1SCCNCc1cc(Cl)ccc1OCc1ccccc1	3	10	-12	-16	8	-3
N#Cc1ccc(NC(=O)Nc2ccc(Oc3ccc(NC(=O)Nc4ccc(C#N)cc4)cc3)cc2)cc1	-2	17	38*	2	14	-3
CCCOc1ccc(C(=O)NNC(=S)NC(=O)c2ccco2)cc1	-28	19	70*	86*	60*	21
CCCCCC(=O)N/N=C/c1ccc([N+](=O)[O-])o1	10	36*	-6	6	0	-10
O=C(O)c1ccccc1-c1ccc(/C=C/c2cc(C(F)(F)F)[nH]c(=O)n2)o1	-13	.	.	.	26*	22
O=[N+]([O-])c1cnn2cc(Br)cnc12	10	74*	2	-14	0	-7
Cc1cc2ccccn2c1C(=O)c1ccc(Cl)cc1	-5	20	-37	-17	-1	4
O=C(CCCC(=O)NNC(=O)Nc1ccccc1)NNC(=O)Nc1ccccc1	-18	14	-13	-20	0	28*
Cc1cc(/C=C2\SC(=S)NC2=O)c(C)n1C	15	15	-3	-3	2	-16
N=C1/C(=C\c2coc3ccccc3c2=O)C(=O)N=C2SC=CN12	-27	12	30*	27	83*	31*
COc1ccc(C)cc1NC(=O)C1CCN(S(=O)(=O)c2cccc3cccnc23)CC1	9	6	-10	-24	6	3
O=C(Nc1ccncc1)Nc1ccc(F)c(Cl)c1	0	20	23	21	11	24*
Cc1ccc(S(=O)(=O)NCc2ccncc2)c(C)c1C	6	31	41*	3	8	17
SMILES	M1 PAM parental	OX1R antag-1	CHO parental Ca	OX1R antag-2	M1 ag parental	CHO-K1 Ca antag
CS(=O)(=O)N1CCC(C(=O)N2CCN(c3ccccc3F)CC2)CC1	19	5	-4	-9	17*	-1
O=c1c2ccccc2sc2ccc(NCCCN3CCOCC3)cc12	1	16	9	-9	7	7
Cc1ccc(/C(N)=N/OC(=O)c2cccc(Cn3cc(C(F)(F)F)ccc3=O)c2)cc1	13	3	-10	-27	1	-12
O=C(O)C(c1ccccc1)N1CCCCC1 (stereo unspecified)	20	10	-2	-11	1	4
COC(=O)C(Cc1c[nH]c2ccccc12)NC(=O)C(=O)c1c[nH]c2ccccc12 (stereo unspecified)	-5	18	2	16	4	-7
C=CCn1c(SC)nnc1-c1cccc([N+](=O)[O-])c1	31	53*	-7	-3	2	-20
COc1cccc(NC(=O)Nc2cccs2)c1	6	14	-15	-8	4	3
Cc1cc(C)c2cc(C#N)c(SCC(=O)Nc3ccc4c(c3)OCO4)nc2c1	13	8	-3	-18	0	-5
CCn1c(SCC(=O)NCc2ccco2)nnc1C(C)C	2	26	2	-10	0	-3
CCOC(=O)C1=CNS(=O)(=O)NC1c1ccc(C#N)cc1 (stereo unspecified)	21	10	-4	22	0	-10
COc1ccc2nc(NC(=O)Nc3cccc4ccccc34)sc2c1	8	42*	5	-14	0	-8
CC1CN(C(=O)c2ccc(NS(=O)(=O)c3ccc(C(C)(C)C)cc3)cc2)CC(C)O1 (stereo unspecified)	-14	.	.	.	25*	0
O=C(C1CCCN(c2ncnc3c2nc2n3CCCCC2)C1)N1CCN(c2ccc(Cl)cc2)CC1 (stereo unspecified)	19	6	-11	-19	6	8
CSc1nc(C)cc(OCCNS(=O)(=O)c2cc(C)ccc2C)n1	-5	71*	-14	1	0	-2
COc1ccc(OCC(=O)c2c(O)c3ccccc3oc2=O)cc1	8	17	-17	-6	1	4
Clc1ccc2c(N/N=C/c3ccc(Br)cc3)ccnc2c1	-12	15	49*	8	0	18
CC(C)c1ccc(NC(=O)[C@H](NC(=O)[C@@H]2Cc3ccccc3CN2)c2ccccc2)cc1	16	15	-23	-22	3	-15
CN(C)S(=O)(=O)c1cccc(NC(=S)NCCCn2ccnc2)c1	-12	10	-15	-9	0	-5
CC1Oc2ccccc2C=C1/C=N/NC(=O)c1ccccc1O (stereo unspecified)	1	75*	-2	9	11	-11
Cc1ccc(S(=O)(=O)N2CCOCC2)cc1NC(=O)COC(=O)CNC(=O)c1ccc(Oc2ccccc2)cc1	-12	11	23	-2	2	25*
N#C/C(=N/Nc1ccc(OC(F)(F)F)cc1)C(N)=S	-11	54*	20	41*	13	22
COc1ccc(NC2CCCN(C(=O)c3cn(C)c4ccccc34)C2)cc1 (stereo unspecified)	1	38*	-20	-6	1	-14
CCOC(=O)c1c(C)[nH]c(C(=O)CN2C(=O)NC(C)(c3ccc(C)cc3)C2=O)c1C (stereo unspecified)	28	-6	-28	-19	19*	2

Screens (PubChem BioAssay)
